Source: PubChem (several laboratories)
Most compounds without a hit are left out; they make up all but 3.4% or so of the library.
RORa activator: activators of orphan receptor RORA, primary screen, cell-based, luminescence | activation, % at 10 µM | Nuclear receptor ROR-alpha (Homo sapiens), P35398 | 65,000 tested, 1.5% active | CHO-K1 Gal4-RORA LBD luciferase reporter; percent increase over mock-subtracted basal signal | AID 560, 2006;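 active = activation above the mean of all tested compounds plus 3 SD, cut at about 49% in these data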
JNK3 inh: JNK3 kinase activity inhibitors, primary screen, biochemical, human, purified enzyme; inhibition, % at 8 µM; 60,000 tested, 0.61% active; Mitogen-activated protein kinase 10 (Homo sapiens), P53779; HTS; in the data active = inhibition above about 17%
WNV NS2B-NS3 inh: inhibitors of WNV NS2B-NS3 protease, primary screen, biochemical, fluorogenic substrate. Genome polyprotein (West Nile virus), P06935. fluorogenic substrate Ex360/Em465; stronger effect = lower value. z-score (no concentration beside the values). 65,000 tested, 0.18% active. AID 577, 2007; in the data active = z-score below about -3
PKA inh: inhibitors of human PKA kinase activity, primary screen, biochemical, ATP-depletion luminescence, Kemptide substrate. PKA Kemptide phosphorylation, Kinase-Glo ATP luminescence. cAMP-dependent protein kinase catalytic subunit alpha (Homo sapiens), P17612. inhibition, % at 6 µM. 65,000 tested, 0.1% active;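 active = inhibition above the screen-wide mean inhibition plus 3 SD, cut at about 21% in these data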
SF-1 act: activators of human SF-1, primary screen, cell-based, CHO-K1, Gal4-SF-1 LBD, luciferase luminescence; Steroidogenic factor 1 (Homo sapiens), Q13285; CHO-K1 Gal4-SF-1 LBD luciferase reporter; % increase over DMSO SF-1-specific signal; activation, % at 10 µM; 65,000 tested, 1.9% active; AID 522, 2006;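 active = activation above the mean activation of all tested compounds plus 3 SD, cut at about 50% in these data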
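Assay system: CHO-K1 cells co-transfected with Gal4 DBD–human SF-1 LBD, 5xGal4 luciferase reporter / Input: 4,000 cells per well / Incubation: 20 h compound exposure at 37 °C after 1 h cell settling / Detection: SteadyLite luciferase luminescence / Control set: DMSO negative control and −SF1 background wells / Replication: one test per compound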
ROCK2 inh: inhibitors of human ROCK2 kinase, primary screen, biochemical, high-throughput, luminescence. 60,000 tested, 0.35% active. inhibition, % at 6 µM. purified ROCK2, Kinase-Glo ATP depletion luminescence. Rho-associated protein kinase 2 (Homo sapiens), O75116;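 active = inhibition above the screen-wide mean inhibition plus 3 SD, cut at about 18% in these data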
Large screens that a line does not name were inactive.

COc1ccc(C2C3=C(CC(C)(C)CC3=O)Nc3c2c(=O)[nH]c2nc(C)nn32)cc1 (stereo not given)	none
COc1ccc(-c2nnc(SCC(=O)N3CCOCC3)o2)cc1	RORa activator 73
CCCn1nnc(NC(=O)c2cc3ccccc3o2)n1	RORa activator 49.4
CC1=C(C(=O)Nc2cccc(C)n2)C(c2ccc3c(c2)OCO3)C2=C(CC(c3ccco3)CC2=O)N1 (stereo not given)	none
COc1cc(N2C(=O)NC3CC2(C)Oc2ccc(Br)cc23)cc(OC)c1OC (stereo not given)	none
O=C(Nc1ccc2nc3n(c(=O)c2c1)CCCCC3)c1ccccn1	RORa activator 54
O=C(CC(=O)c1ccccc1)Nc1ccc2c(c1)OCCO2	SF-1 act 60.8
O=C(Oc1ccc(-c2nnco2)cc1)N(c1ccccc1)c1ccccc1	none
CC(C)CCn1c(CN2CCN(c3cccc(Cl)c3)CC2)nc2c1c(=O)n(C)c(=O)n2C	none
CCOc1ccc2cc(C#N)c(SCC(=O)N3CCOCC3)nc2c1	RORa activator 56
CCCc1nc(SCC(=O)Nc2cc(C)on2)c2ccccc2n1	JNK3 inh 21
COc1cccc(NC(=O)COc2ccccc2C(N)=O)c1	SF-1 act 62
CCOC(=O)c1ccc(NC(=O)c2cc3ccccc3o2)cc1	none
COc1ccc(C(O)P(=O)(O)CCc2ccccc2)cc1 (stereo not given)	RORa activator 52
O=C(c1ccc(Cl)cc1)N1CCN(c2nc(N3CCCCC3)nc(N3CCCCC3)n2)CC1	none (no result: RORa activator, JNK3 inh, PKA inh, SF-1 act, ROCK2 inh)
Cc1cccc(N2CCN(C(=O)c3cn(C)c(=O)c4c3c3ccccc3n4C)CC2)c1C	ROCK2 inh 169
Oc1ccc2cccnc2c1	none
O=C(CCNc1ccccc1)c1ccc2c(c1)OCO2	SF-1 act 62
S=C(c1ccc(-c2cccc(Cl)c2)o1)N1CCOCC1	RORa activator 61
O=C(Nc1cccc(Br)c1)c1cc2ccccc2o1	RORa activator 71.0
Cc1cc(-n2c(C)cc(C(=O)CN3C(=O)NC4(CCCCC4)C3=O)c2C)no1	none
CCCCC(=O)Nc1cccc(-c2cn3ccsc3n2)c1	RORa activator 58
COC(=O)c1c(NC(=O)Cc2cccs2)sc2c1CCCC2	none
COc1ccc(CC(=O)Nc2nc3ccccc3s2)cc1S(=O)(=O)N1CCOCC1	JNK3 inh 37
COc1cc2cc3c(N)c(C(=O)NCc4ccco4)sc3nc2cc1OC	RORa activator 80
CCOC(=O)c1cc2sccc2n1CC(=O)c1ccc2c(c1)OCCO2	none
Cc1c(O)ccc(C(=O)CN2C(=O)c3ccccc3C2=O)c1O	none
CN(C)c1ccnc(NCc2ccccc2)c1C#N	none
O=C(Nc1nc(-c2ccccn2)cs1)c1ccc(Cl)s1	none
CCCc1nc(SCC(=O)N2CCCC2)c2ccccc2n1	JNK3 inh 17
CCN(CC)CCNC(=O)CCCCn1c(=S)[nH]c2c([nH]c3ccc(OC)cc32)c1=O	ROCK2 inh 30
CCOC(=O)c1ccc2nc(NC(=O)c3ccco3)sc2c1	none
Cc1c(C(=O)NCC(C)C)sc2nc(-c3ccc(F)cc3)cn12	RORa activator 71
CCc1nc(Nc2ccc(N3CCN(C(C)=O)CC3)cc2)c2oc3ccccc3c2n1	SF-1 act 53
CC(=O)c1cccc(NC(=O)NC2CCCCC2)c1	none
COc1ccc(Cl)cc1NC(=O)C1CCCO1 (stereo not given)	none
COc1ccc(CC(=O)NCc2ccccc2)cc1S(=O)(=O)N1CCOCC1	none
CCc1ccc(NC(=O)c2cnc3n(c2=O)CCS3)cc1	SF-1 act 49.5
CCN(CC)CCNC(=O)CCn1c(=S)[nH]c2cc3c(cc2c1=O)OCO3	none (no result: JNK3 inh, ROCK2 inh)
CS(=O)(=O)c1ccc2nc(NC(=O)c3ccco3)sc2c1	RORa activator 65.5, SF-1 act 74.4
Cc1ccc2nc(NC(=O)COC(=O)c3ccco3)sc2c1	RORa activator 60.6 (no result: JNK3 inh, ROCK2 inh)
COc1ccc(-c2nc(CN3CCC(C(=O)N4CCc5ccccc54)CC3)c(C)o2)cc1OC	none
N#CCc1ccc(NC(=O)Nc2cccc(Cl)c2)cc1	SF-1 act 79
c1ccc(-c2nc3ccccc3o2)nc1	none
CC1CCN(C(=O)CSc2nc3ccccc3[nH]2)CC1	RORa activator 61
CN(C)c1ccc(/C=C/c2ccncc2)cc1	RORa activator 73
O=C(NCCC(=O)N1CCNC1=O)OCc1ccccc1	none
O=C(CCn1c(=O)sc2ccccc21)Nc1nccs1	RORa activator 53 (no result: JNK3 inh, ROCK2 inh)
Cc1csc2ncc(C(=O)Nc3ccc4c(c3)OCCO4)c(=O)n12	RORa activator 97.2
CC(C)C(=O)Nc1ccc(NC(=O)c2cc3ccccc3o2)cc1	RORa activator 59.4
Cc1cccc(N(C)c2cc(C)nc3nc(C)nn23)c1	none
Cc1cc(NC(=O)CSc2nc(-c3ccc(F)cc3)cs2)no1	none
CC(=O)Nc1nc2ccc(-c3nc4ccccc4o3)cc2s1	RORa activator 69
COc1c(C)cccc1C(=O)Nc1ccc(N2CCN(S(C)(=O)=O)CC2)cc1	SF-1 act 107
O=C(Nc1nccs1)c1ccc(COc2ccccc2Br)o1	SF-1 act 60
O=c1cc(Nc2ccc3c(c2)OCCO3)[nH]c(=O)n1-c1ccc(Cl)cc1	RORa activator 50.0
COC(=O)Cc1cc(=O)[nH]c(Nc2nc3ccccc3o2)n1	none
CCOC(=O)C1CCN(C(=O)c2cc(S(=O)(=O)N3CCOCC3)c(Cl)cc2Cl)CC1	none
CS(=O)(=O)N(CC(=O)N1CCCC1)c1cccc(Cl)c1	none
CCOC(=O)c1csc(NC(=O)c2ccc(S(=O)(=O)N(C)C)cc2)n1	none (no result: JNK3 inh, ROCK2 inh)
Cc1csc(SCCN2C(=O)c3ccccc3C2=O)n1	RORa activator 73, SF-1 act 65
Cc1csc2ncc(C(=O)Nc3ccccc3F)c(=O)n12	SF-1 act 49.7
CCn1c(SCc2nc3ccccc3s2)nnc1-c1cccs1	none
CC(=O)Nc1ccccc1OCC(=O)c1ccc2c(c1)OCO2	RORa activator 65 (no result: JNK3 inh, ROCK2 inh)
O=C(Nc1cccc(Cl)c1)Nc1nccs1	RORa activator 72
COc1ccc(Cl)cc1NC(=O)CSc1nncn1-c1cccnc1	none
O=S(=O)(NCCSc1ccccc1)c1cccs1	none
COc1cccc(N2CCN(C(=O)c3ccc4nc(N5CCCCC5)sc4c3)CC2)c1	RORa activator 78, SF-1 act 89
